Assays:
Rat [1] = assay: concentration in plasma after dosing; details: 0.5 h; dosed: 2-Methyltetrahydrofuran; 40 mg/kg; iv; Male; Harlan Sprague Dawley
Rat [2] = assay: concentration in plasma after dosing; details: 6 h; dosed: 2-Methyltetrahydrofuran; 40 mg/kg; iv; Male; Harlan Sprague Dawley
Rat [3] = assay: concentration in plasma after dosing; details: 0.2 h; dosed: 2-Methyltetrahydrofuran; 40 mg/kg; iv; Male; Harlan Sprague Dawley
Rat [4] = assay: concentration in plasma after dosing; details: 0.2 h; dosed: 2-Methyltetrahydrofuran; 40 mg/kg; iv; Male; Harlan Sprague Dawley; remark: listed apart in the source
Rat [5] = assay: concentration in brain after dosing; details: 0.5 h; dosed: 2-Methyltetrahydrofuran; 40 mg/kg; iv; Female; Harlan Sprague Dawley
Rat [6] = assay: concentration in brain after dosing; details: 7 min; dosed: 2-Methyltetrahydrofuran; 40 mg/kg; iv; Male; Harlan Sprague Dawley
Rat [7] = assay: concentration in brain after dosing; details: 2 h; dosed: 2-Methyltetrahydrofuran; 40 mg/kg; iv; Male; Harlan Sprague Dawley
Rat [8] = assay: concentration in brain after dosing; details: 0.75 h; dosed: 2-Methyltetrahydrofuran; 40 mg/kg; iv; Male; Harlan Sprague Dawley
Rat [9] = assay: concentration in plasma after dosing; details: 4 h; dosed: 2-Methyltetrahydrofuran; 40 mg/kg; iv; Female; Harlan Sprague Dawley
Rat [10] = assay: concentration in brain after dosing; details: 1.5 h; dosed: 2-Methyltetrahydrofuran; 40 mg/kg; iv; Male; Harlan Sprague Dawley
Rat [11] = assay: concentration in plasma after dosing; details: 192 h; dosed: 678-39-7; 40 mg/kg; iv; Male; F344
Rat [12] = assay: concentration in plasma after dosing; details: dosed: Fluorotelomer alcohol 8+2, 12 mg/kg, oral, Male, Harlan Sprague Dawley
Rat [13] = assay: concentration in plasma after dosing; details: dosed: 678-39-7, 40 mg/kg, iv, Male, F344
Rat [14] = assay: concentration in plasma after dosing; details: 192 h; dosed: 678-39-7; 40 mg/kg; iv; Male; F344; remark: listed apart in the source
Rat [15] = assay: concentration in plasma after dosing; details: 3 h; dosed: Fluorotelomer alcohol 8+2; 12 mg/kg; oral; Male; Harlan Sprague Dawley
Rat [16] = assay: concentration in plasma after dosing; details: dosed: 678-39-7, 12 mg/kg, iv, Male, F344
Rat [17] = assay: concentration in plasma after dosing; details: 0.25 h; dosed: 678-39-7; 12 mg/kg; iv; Male; F344
Rat [18] = assay: concentration in plasma after dosing; details: dosed: Perfluorohexanoic Acid, 40 mg/kg, iv, Male, F344
Rat [19] = assay: concentration in kidney after dosing; details: 3 h; dosed: Perfluorohexanoic Acid; 80 mg/kg; oral; Female; Harlan Sprague Dawley
Rat [20] = assay: concentration in brain after dosing; details: 0.5 h; dosed: Perfluorohexanoic Acid; 80 mg/kg; oral; Male; Harlan Sprague Dawley
Rat [21] = assay: concentration in kidney after dosing; details: 12 h; dosed: Perfluorohexanoic Acid; 80 mg/kg; oral; Male; Harlan Sprague Dawley
Rat [22] = assay: concentration in plasma after dosing; details: 0.5 h; dosed: Perfluorohexanoic Acid; 40 mg/kg; iv; Male; F344
Rat [23] = assay: concentration in plasma after dosing; details: 2 h; dosed: Gemfibrozil; 50 mg/kg; oral; Male; Sprague-Dawley
Rat [24] = assay: concentration in plasma after dosing; details: 4 h; dosed: Gemfibrozil; 4.29 mg/kg; oral; Male; Sprague-Dawley
Rat [25] = assay: concentration in plasma after dosing; details: 4 h; dosed: Gemfibrozil; 100 mg/kg; oral; Male; Sprague-Dawley
Rat [26] = assay: concentration in plasma after dosing; details: 6 h; dosed: Gemfibrozil; 4.29 mg/kg; oral; Male; Sprague-Dawley
Rat [27] = assay: concentration in plasma after dosing; details: 18 h; dosed: Gemfibrozil; 100 mg/kg; oral; Male; Sprague-Dawley
Rat [28] = assay: concentration in plasma after dosing; details: 15 h; dosed: Gemfibrozil; 4.29 mg/kg; oral; Male; Sprague-Dawley
human = assay: concentration in expired air after dosing; details: dosed: trichloroethylene, 100 ppm, inhalation, duration: 4 hr, person
Outline: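 Points were largely digitised from plot screenshots with WebPlotDigitizer or otherwise copied from tables, and they remain in the units each source reported. They come from published in vivo toxicokinetic studies and two structured collections. Sampling and analytical methods follow each source and were often not reported.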

Rat [29] = assay: concentration in liver after dosing; details: 24 h; dosed: Perfluorooctane Sulfonate; 20 mg/kg; oral; Female; F344
Rat [30] = assay: concentration in plasma after dosing; details: 6 h; dosed: Perfluorooctane Sulfonate; 2 mg/kg; oral; Female; Harlan Sprague Dawley
Rat [31] = assay: concentration in brain after dosing; details: 24 h; dosed: Perfluorooctane Sulfonate; 2 mg/kg; oral; Female; Harlan Sprague Dawley
Rat [32] = assay: concentration in kidney after dosing; details: 6 h; dosed: Perfluorooctane Sulfonate; 2 mg/kg; oral; Female; Harlan Sprague Dawley
Rat [33] = assay: concentration in plasma after dosing; details: dosed: Perfluorooctane Sulfonate, 2 mg/kg, iv, Male, F344
Rat [34] = assay: concentration in kidney after dosing; details: 1848 h; dosed: Perfluorooctane Sulfonate; 20 mg/kg; oral; Female; F344
Rat [35] = assay: concentration in kidney after dosing; details: 3360 h; dosed: Perfluorooctane Sulfonate; 20 mg/kg; oral; Male; Harlan Sprague Dawley
Rat [36] = assay: concentration in kidney after dosing; details: 6 h; dosed: Perfluorooctane Sulfonate; 2 mg/kg; oral; Female; Harlan Sprague Dawley; remark: listed apart in the source

CC1CCCO1 (centres undefined) [2-Methyltetrahydrofuran]
Details | concentration in brain [ng/mL] | concentration in plasma [ng/mL]
Rat [1] | – | 25100
Rat [2] | – | 16.9
Rat [3] | – | 37600
Rat [4] | – | 37000
Rat [5] | 13800 | –
Rat [6] | 34000 | –
Rat [7] | 8260 | –
Rat [8] | 15400 | –
Rat [9] | – | 245
Rat [10] | 8330 | –

O=C(O)CCC(F)(F)C(F)(F)C(F)(F)C(F)(F)C(F)(F)C(F)(F)C(F)(F)F [Fluorotelomer acid 7+3]
Details | concentration in plasma [ng/mL]
Rat [11] | 48.1
Rat [14] | 49.7
Rat [15] | 726
Rat [17] | 51.7

concentration in plasma [ng/mL]
Details | 0.25 h | 1 h | 6 h | 24 h
Rat [12] | – | 334 | – | 377
Rat [13] | 84.2 | – | 820 | –
Rat [16] | 37 | – | – | 183

O=C(O)C(F)(F)C(F)(F)C(F)(F)C(F)(F)C(F)(F)F [Perfluorohexanoic Acid]
Rat [18]
Details | concentration in plasma [ng/mL]
0.5 h | 23200
12 h | 120

Details | concentration in brain [ng/g] | concentration in kidney [ng/g] | concentration in plasma [ng/mL]
Rat [19] | – | 71400 | –
Rat [20] | 2590 | – | –
Rat [21] | – | 1990 | –
Rat [22] | – | – | 8680

Cc1ccc(C)c(OCCCC(C)(C)C(=O)O)c1 [Gemfibrozil]
Details | concentration in plasma [ng/mL]
Rat [23] | 7210
Rat [24] | 596
Rat [25] | 7120
Rat [26] | 388
Rat [27] | 3080
Rat [28] | 131

ClC=C(Cl)Cl [trichloroethylene]
human
Details | concentration in expired air [ppm]
0.2144 h | 4.28
0.5331 h | 2.8
1.023 h | 1.97
2.042 h | 1.38
4.039 h | 0.761
5.983 h | 0.736
7.98 h | 0.579
10.1 h | 0.488

O=S(=O)([O-])C(F)(F)C(F)(F)C(F)(F)C(F)(F)C(F)(F)C(F)(F)C(F)(F)C(F)(F)F [Perfluorooctane Sulfonate]
Details | concentration in brain [ng/g] | concentration in kidney [ng/g] | concentration in liver [ng/g] | concentration in plasma [ng/mL]
Rat [29] | – | – | 160000 | –
Rat [30] | – | – | – | 4580
Rat [31] | 920 | – | – | –
Rat [32] | – | 12700 | – | –
Rat [34] | – | 22700 | – | –
Rat [35] | – | 10400 | – | –
Rat [36] | – | 9250 | – | –

Rat [33]
Details | concentration in plasma [ng/mL]
12 h | 5170
1200 h | 1700

Reference: EPA's CvTdb concentration-time database
